The record followed here is ChEMBL document CHEMBL2331282, “9-[2-(R)-(Phosphonomethoxy)propyl]-2,6-diaminopurine (R)-PMPDAP and its prodrugs: optimized preparation, including identification of by-products formed, and antiviral evaluation in vitro” (Bioorg Med Chem, 2013).

The test system of data set [1] is Punta Toro virus. Briefly: Antiviral activity against Punta Toro virus infected in african green monkey Vero cells. The class given is functional, organism-based.
The test system of data set [2] is Feline immunodeficiency virus. Description: Antiviral activity against Feline immunodeficiency virus infected in cat CRFK cells assessed as decrease in FIV p24 antigen level treated post-viral infection measured after 6 days by ELISA. The class given is functional, organism-based. As to conditions: 144 h. In a few lines: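 CrFK cells (5000/well) pre-seeded 24 h at 37 °C, 5% CO2; washed with PBS containing 50 µg/ml DEAE-dextran, inoculated with 100 CCID50 FIV plus serial compound dilutions; after 2 h washed and overlaid with 5% FCS DMEM plus compound.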
A general note: ELISA stands for enzyme-linked immunosorbent assay.

The test system of data set [3] is Human betaherpesvirus 5. Description: Antiviral activity against Human cytomegalovirus at non-toxic concentration. The class given is functional, organism-based.
In data set [4] the test system is Human alphaherpesvirus 2. Briefly: Antiviral activity against Herpes simplex virus 2 at non-toxic concentration. Type of data set: functional, organism-based.
The test system of data set [5] is Human immunodeficiency virus 1. Description: Antiviral activity against Human immunodeficiency virus 1 3B infected in human MT4 cells assessed as reduction of virus-induced cytopathicity treated post-viral infection measured after 5 days by Cell-Titer Glo assay. Type of data set: functional, organism-based. The conditions noted are these: MT4, 120 h. (Damage to the host cells serves as the signal in cytopathic effect assays.)

Data set [6] deals with Human alphaherpesvirus 3. Description: Antiviral activity against TK+ Varicella zoster virus OKA. Type of data set: functional. The conditions noted are these: Human alphaherpesvirus 3, strain Oka vaccine.
Another data set relates to MT4. Description: Cytotoxicity against human MT4 cells assessed as decrease in cell viability after 5 days by CellTiter Glo assay. Type of data set: cell-based. The conditions noted are these: mt4, 120 h. In a few lines:
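MT-4 cells, 2000/well, in RPMI 1640 with 10% FBS plus penicillin/streptomycin; 3-fold serial dilutions, 10 concentrations, final DMSO ≤0.5%; 10 µM puromycin and 0.5% DMSO controls.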
(ATP-based viability assays read luminescence as a measure of living cells.)

The subject of data set [7] is Human alphaherpesvirus 1. Description: Antiviral activity against Herpes simplex virus 1 at non-toxic concentration. Type of data set: functional, organism-based.
For data set [8], the system named is Coxsackievirus B4. Description: Antiviral activity against Coxsackievirus B4 infected in african green monkey Vero cells. The class given is functional, organism-based. As to conditions: Enterovirus B.
The test system of data set [9] is Felid alphaherpesvirus 1. Briefly: Antiviral activity against Feline herpes virus at non-toxic concentration. The class given is functional, organism-based.
Data set [10] is described as follows: Cytotoxicity against cat CRFK cells assessed as decrease in cell viability after 3 days by CellTiter 96 Aqueous One solution assay. The class given is cell-based, Felis catus. The conditions noted are these: 72 h.
In data set [11] the test system is Human alphaherpesvirus 3. Briefly: Antiviral activity against TK- Varicella zoster virus O7-1. The class given is functional, organism-based. As to conditions: Human alphaherpesvirus 3, O7-1.
Another data set relates to Vaccinia virus. Description: Antiviral activity against Vaccinia virus at non-toxic concentration. The conditions noted are these: Orthopoxvirus vaccinia. The class given is functional, organism-based.
The test system of data set [12] is Human immunodeficiency virus 1. Description: Antiviral activity against Human immunodeficiency virus 1 infected in human CEM cells assessed as reduction of virus-induced cytopathogenicity. The class given is functional, organism-based. The conditions noted are these: Human immunodeficiency virus 1, CCRF-CEM.
Another data set relates to Sindbis virus. Description: Antiviral activity against Sindbis virus infected in dog MDCK cells assessed as reduction of virus-induced cytopathogenicity. The class given is functional, organism-based.
Data set [13] has as its system Human betaherpesvirus 5. Description: Antiviral activity against Human cytomegalovirus infected in human HEL cells assessed as reduction of virus-induced cytopathogenicity. The class given is functional, organism-based. The conditions noted are these: Human betaherpesvirus 5, HEL.
Data set [14] can be described thus: Cytotoxicity against human HeLa cells assessed as alteration of cell morphology up to 100 uM by microscopic analysis. The class given is cell-based.
The subject of data set [15] is Vesicular stomatitis virus. Briefly: Antiviral activity against Vesicular stomatitis virus infected in human HEL cells assessed as reduction of virus-induced cytopathogenicity. Type of data set: functional, organism-based.
Data set [16] concerns Human alphaherpesvirus 1. Description: Antiviral activity against Herpes simplex virus 1 infected in human HEL cells assessed as reduction of virus-induced cytopathogenicity. The class given is functional, organism-based. The conditions noted are these: Human alphaherpesvirus 1, HEL.
Data set [17] concerns Human immunodeficiency virus 2. Briefly: Antiviral activity against Human immunodeficiency virus 2 infected in human CEM cells assessed as reduction of virus-induced cytopathogenicity. The class given is functional, organism-based. As to conditions: Human immunodeficiency virus 2, CCRF-CEM.
The subject of data set [18] is Mammalian orthoreovirus 1. Description: Antiviral activity against Reovirus 1 infected in dog MDCK cells assessed as reduction of virus-induced cytopathogenicity. As to conditions: Mammalian orthoreovirus 1, MDCK. The class given is functional, organism-based.
The nature of data set [19]: Cytotoxicity against cat CRFK cells assessed as alteration of cell morphology up to 100 uM by microscopic analysis. Type of data set: cell-based, Felis catus.
Data set [20] has as its system Vesicular stomatitis virus. Description: Antiviral activity against Vesicular stomatitis virus infected in human HeLa cells assessed as reduction of virus-induced cytopathogenicity. Type of data set: functional, organism-based.
Data set [21] deals with Felid alphaherpesvirus 1. Briefly: Antiviral activity against Feline herpes virus infected in cat CRFK cells assessed as reduction of virus-induced cytopathogenicity. Type of data set: functional, organism-based. As to conditions: Felid alphaherpesvirus 1, CRFK.
Data set [22] can be described thus: Cytotoxicity against dog MDCK cells assessed as alteration of cell morphology up to 100 uM by microscopic analysis. The class given is cell-based, Canis lupus familiaris.
For another data set, the system named is Human respirovirus 3. Briefly: Antiviral activity against Parainfluenza virus 3 infected in dog MDCK cells assessed as reduction of virus-induced cytopathogenicity. Type of data set: functional, organism-based. As to conditions: Human respirovirus 3, MDCK.
In the next data set the test system is Feline coronavirus. Description: Antiviral activity against Feline coronavirus infected in cat CRFK cells assessed as reduction of virus-induced cytopathogenicity. Type of data set: functional, organism-based. The conditions noted are these: Alphacoronavirus 1, CRFK.
Data set [23] relates to Punta Toro virus. Description: Antiviral activity against Punta Toro virus infected in dog MDCK cells assessed as reduction of virus-induced cytopathogenicity. The class given is functional, organism-based.
The subject of data set [24] is Respiratory syncytial virus. Briefly: Antiviral activity against Respiratory syncytial virus infected in human HeLa cells assessed as reduction of virus-induced cytopathogenicity. Type of data set: functional, organism-based.
Data set [25] can be described thus: Cytotoxicity against human CEM cells assessed as alteration of cell morphology by microscopic analysis. The class given is cell-based. As to conditions: CEM cells (CCRF-CEM).
The subject of data set [26] is Coxsackievirus B4. Briefly: Antiviral activity against Coxsackievirus B4 infected in dog MDCK cells assessed as reduction of virus-induced cytopathogenicity. Type of data set: functional, organism-based. As to conditions: Enterovirus B.
Data set [27] deals with Human alphaherpesvirus 2. Briefly: Antiviral activity against Herpes simplex virus 2 infected in human HEL cells assessed as reduction of virus-induced cytopathogenicity. As to conditions: Human alphaherpesvirus 2, HEL. Type of data set: functional, organism-based.
In data set [28] the test system is Coxsackievirus B4. Description: Antiviral activity against Coxsackievirus B4 infected in human HeLa cells assessed as reduction of virus-induced cytopathogenicity. Type of data set: functional, organism-based. The conditions noted are these: Enterovirus B.
Data set [29] can be described thus: Cytotoxicity against human HEL cells assessed as alteration of cell morphology up to 100 uM by microscopic analysis. The class given is cell-based.

One may read the EC50 as the concentration giving half of the maximal effect. The term CC50 denotes the concentration at which the toxic effect on the cells reaches its halfway point.

The source made the active and inactive calls. The rule behind the calls is not given here. Bounds are passed on as bounds.

As to `CCCCCCCCCCCCCCCCOCCCOP(=O)([O-])CO[C@H](C)Cn1cnc2c(N)nc(N)nc21.[Na+]`, the EC50 in the data set on Punta Toro virus [1] is 12 µg/mL; in data set [2], 0.58 nM; in data set [5] it was 2.24 nM; in the data set on Human alphaherpesvirus 3 [6], under 0.032 µg/mL; in the data set on Coxsackievirus B4 [8], 9 µg/mL; with Human alphaherpesvirus 3 [11] it was 0.058 µg/mL. The outcome with Human betaherpesvirus 5 [3], in the data set on Human alphaherpesvirus 2 [4], with Human alphaherpesvirus 1 [7], in the data set on Felid alphaherpesvirus 1 [9] and in the data set with Vaccinia virus was inactive. In addition, the CC50 was 19800 nM with MT4 and 96000 nM in data set [10].
In the case of `C[C@H](Cn1cnc2c(NCP(=O)(O)O)nc(N)nc21)OCP(=O)(O)O`, the EC50 (in data set [12]; in the data set with Sindbis virus; in the data set with Human betaherpesvirus 5 [13]; in data set [15]; in the data set on Human alphaherpesvirus 1 [16]; in [17]) was over 100 µg/mL each time. The EC50 (in data set [18]; in [20]; with Felid alphaherpesvirus 1 [21]; in the data set with Human respirovirus 3; with Feline coronavirus; in the data set on Punta Toro virus [23]) was over 100 µg/mL each time. In addition, the EC50 (in data set [24]; with Coxsackievirus B4 [26]; in the data set with Human alphaherpesvirus 2 [27]; in the data set with Coxsackievirus B4 [28]) was over 100 µg/mL each time. Besides, the MCC in data set [14], in data set [19], in [22], in data set [25] and in data set [29] was over 100 µg/mL throughout.
On to `C[C@@H](O)CNc1nc(N)nc2c1ncn2C[C@@H](C)O`, for which the EC50 (in data set [12]; in the data set on Sindbis virus; with Human betaherpesvirus 5 [13]; in data set [15]; in the data set with Human alphaherpesvirus 1 [16]; in data set [17]) was over 100 µg/mL in each case. For the same molecule, the EC50 (in data set [18]; in data set [20]; in the data set on Felid alphaherpesvirus 1 [21]; in the data set on Human respirovirus 3; in the data set on Feline coronavirus; with Punta Toro virus [23]) was over 100 µg/mL throughout. In addition, the EC50 (in data set [24]; in the data set with Coxsackievirus B4 [26]; in the data set with Human alphaherpesvirus 2 [27]; in the data set on Coxsackievirus B4 [28]) was over 100 µg/mL throughout. Also, the MCC in data set [14], in data set [19], in [22], in [25] and in data set [29] was over 100 µg/mL in each case.
With `C[C@H](Cn1cnc2c(N)nc(N)nc21)OCP(=O)(O)O`, the EC50 turned out to be 120 nM in data set [2] and 940 nM in data set [5]. Besides, the results for the CC50 (with MT4; in [10]) were over 100000 nM and over 500000 nM, respectively.
As for `C[C@@H](O)CNc1nc(N)c2ncn(C[C@@H](C)O)c2n1`, the EC50 (in [12]; in the data set with Sindbis virus; in the data set on Human betaherpesvirus 5 [13]; in data set [15]; with Human alphaherpesvirus 1 [16]; in [17]) was over 100 µg/mL throughout. Besides, the EC50 (in [18]; in data set [20]; in the data set with Felid alphaherpesvirus 1 [21]; with Human respirovirus 3; with Feline coronavirus; in the data set with Punta Toro virus [23]) was over 100 µg/mL each time. For the same molecule, the EC50 (in [24]; in the data set on Coxsackievirus B4 [26]; with Human alphaherpesvirus 2 [27]; in the data set on Coxsackievirus B4 [28]) was over 100 µg/mL in each case. The MCC in data set [14], in data set [19], in data set [22], in [25] and in data set [29] was over 100 µg/mL in each case.
For `CCOC(=O)[C@H](C)NP(=O)(CO[C@H](C)Cn1cnc2c(N)nc(N)nc21)N[C@@H](C)C(=O)OCC`, the EC50 was 1100 nM in [2] and 290 nM in data set [5]. For the same molecule, the CC50 with MT4 was over 100000 nM; in [10], 215000 nM.
